# Measured values reported in ChEMBL document CHEMBL1134139, “Synthesis and biological activity of novel macrocyclic antifungals. modification of the tyrosine moiety of the lipopeptidolactone FR901469” (2001).
# Numbered stars: 1 amine (or outer) side, 2 acyl side, 3 side chain; on linkers, the order of the positions; unused ones are H or OH. Bridge positions count the residues as written; N and C are the ends. Square brackets hold non-standard residues; d marks the D form. Peptide text beside a SMILES is read from it. Gln(3R-OH) = NC(=O)C[C@@H](O)[C@H](N)C(=O)O; X1 = CCCCCCCCCCCCC[C@H](CC(=O)[*:1])O[*:2]; Pro(3S-OH) = O=C(O)[C@H]1NCC[C@@H]1O; d(aThr) = C[C@@H](O)[C@@H](N)C(=O)O; Hyp = O=C(O)[C@@H]1C[C@@H](O)CN1; Orn = NCCC[C@H](N)C(=O)O
# Tests used:
# Candida albicans [1] = assay: In vitro Antifungal activity against Candida albicans FP633 by agar dilution method using Sabouraud Dextrose agar.; format: functional
# Outline: (§1)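 Agar dilution on Sabouraud Dextrose agar. MIC taken as the lowest concentration that inhibits visible growth.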
# Mus musculus [2] = species on record: Mus musculus; assay: Ability to hemolyze ICR mouse RBCs at 1 mg/mL using microtiter red blood cell hemolysis assay.
# [3] = test system: Meyerozyma guilliermondii; assay: In vitro antifungal activity against Candida guilliermondii FP587 by agar dilution method using Sabouraud Dextrose agar.; format: functional; outline: as §1
# Candida parapsilosis = assay: In vitro antifungal activity against Candida parapsilosis 15001 by agar dilution method using Sabouraud Dextrose agar.; format: functional; settings: Lodderomyces parapsilosis; outline: as §1
# Candida tropicalis = assay: In vitro antifungal activity against Candida tropicalis 8001 by agar dilution method using Sabouraud Dextrose agar.; format: functional; outline: as §1
# Candida albicans [4] = assay: In vitro antifungal activity against Candida albicans FP579 by agar dilution method using Sabouraud Dextrose agar.; format: functional; outline: as §1
# Mus musculus [5] = assay: Compound was evaluated in vivo for antifungal activity and efficacy in disseminated murine candidiasis was determined; format: functional
# Candida albicans [6] = assay: Compound was evaluated in vivo for antifungal activity and efficacy in disseminated murine candidiasis caused by candida albicans FP633; format: functional
# Candida albicans [7] = assay: In vitro antifungal activity against Candida albicans FP633 by agar dilution method using Sabouraud Dextrose agar; format: functional; outline: as §1
# [8] = Candida tropicalis, read-out: MIC
Structure (SMILES),MIC (Candida albicans [1]),Hemolytic activity (Mus musculus [2]),MIC [3],MIC (Candida parapsilosis),MIC (Candida tropicalis),MIC (Candida tropicalis; [8]),MIC (Candida albicans [4]),ED50 (Mus musculus [5]),ED50 (Candida albicans [6]),MIC (Candida albicans [7])
CCCCCCCCCCCCC[C@@H]1CC(=O)N[C@@H]([C@@H](C)O)C(=O)N[C@H](C)C(=O)N[C@@H](Cc2ccc(O)c(NC(=O)CCN)c2)C(=O)N[C@@H](C(C)C)C(=O)N2C[C@H](O)C[C@H]2C(=O)N[C@@H]([C@@H](C)O)C(=O)N[C@@H]([C@@H](C)O)C(=O)N2CC[C@H](O)[C@H]2C(=O)N[C@@H]([C@H](O)CC(N)=O)C(=O)NCC(=O)N[C@@H]([C@@H](C)O)C(=O)N[C@@H](CCCN)C(=O)O1,0.78 µg/mL,49%,0.78 µg/mL,0.78 µg/mL,1.56 µg/mL,1.56 µg/mL,1.56 µg/mL,,,
CCCCCCCCCCCCC[C@H](CC(=O)N[C@@H](C(=O)N[C@H](C)C(=O)N[C@@H](Cc1ccc(O)c([N+](=O)[O-])c1)C(=O)N[C@H](C(=O)N1C[C@H](O)C[C@H]1C(=O)N[C@@H](C(=O)N[C@H](C(=O)N1CC[C@H](O)[C@H]1C(=O)N[C@H](C(=O)NCC(=O)N[C@@H](C(N)=O)[C@@H](C)O)[C@H](O)CC(N)=O)[C@@H](C)O)[C@@H](C)O)C(C)C)[C@@H](C)O)OC(=O)[C@@H](C)CCCN,0.39 µg/mL,100%,0.78 µg/mL,0.78 µg/mL,0.78 µg/mL,0.78 µg/mL,0.78 µg/mL,0.45 mg/kg,,
CCCCCCCCCCCCC[C@H](CC(=O)N[C@@H](C(=O)N[C@H](C)C(=O)N[C@@H](Cc1ccc(O)cc1)C(=O)N[C@H](C(=O)N1C[C@H](O)C[C@H]1C(=O)N[C@@H](C(=O)N[C@H](C(=O)N1CC[C@H](O)[C@H]1C(=O)N[C@H](C(=O)NCC(=O)N[C@@H](C(N)=O)[C@@H](C)O)[C@H](O)CC(N)=O)[C@@H](C)O)[C@@H](C)O)C(C)C)[C@@H](C)O)OC(=O)[C@@H](C)CCCNC(C)=O,0.39 µg/mL,5%,0.78 µg/mL,1.56 µg/mL,1.56 µg/mL,1.56 µg/mL,0.78 µg/mL,,,
CCCCCCCCCCCCC[C@@H]1CC(=O)N[C@H]([C@@H](C)O)C(=O)N[C@H](C)C(=O)N[C@@H](Cc2ccc(O)cc2)C(=O)N[C@@H](C(C)C)C(=O)N2C[C@H](O)C[C@H]2C(=O)N[C@H]([C@@H](C)O)C(=O)N[C@@H]([C@@H](C)O)C(=O)N2CC[C@H](O)[C@H]2C(=O)N[C@@H]([C@H](O)CC(N)=O)C(=O)NCC(=O)N[C@H]([C@@H](C)O)C(=O)N[C@@H](CCCN)C(=O)O1 [FR-901469] ([d(aThr)][dA]YV[Hyp][d(aThr)]T[Pro(3S-OH)][Gln(3R-OH)]G[d(aThr)][Orn]; linker N-C via X1),,100%,0.39 µg/mL,0.39 µg/mL,0.39 µg/mL,0.39 µg/mL,0.39 µg/mL,,0.88 mg/kg,0.39 µg/mL
